Source: ChEMBL document CHEMBL1949512, “RO4383596, an orally active KDR, FGFR, and PDGFR inhibitor: synthesis and biological evaluation” (Bioorg Med Chem, 2005)

Assays:
[1] = Tmax in athymic nude mouse at 50 mg/kg, po; type: ADME, organism-based; set-up: dose 50 mg/kg, route oral; details: in vivo
How it was run: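 Athymic nude mice, single oral dose 50 mg/kg in 2% Klucel LF, 0.1% Tween 80 in water, 0.2 mL. Retro-orbital or terminal cardiac blood at 5, 15, 30 min and 1, 2, 4, 8, 16, 24 h; EDTA plasma by LC-MS/MS. Composite parameters; Tmax read from mean concentration–time profile.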

[2] = Cmax in athymic nude mouse at 50 mg/kg, po; type: ADME, organism-based; set-up: dose 50 mg/kg, route oral; details: in vivo
How it was run: (§1)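 Athymic nude mice received one dose, either iv 10 mg/kg in 2% DMA/10% PEG400/88% of 40% HPBCD in water, or po 50 mg/kg in 2% Klucel LF/0.1% Tween 80. Retro-orbital or terminal cardiac blood was drawn from 1 min (iv) or 5 min (po) to 24 h into EDTA. Plasma was analysed by LC-MS/MS. Composite parameters were obtained by non-compartmental analysis, with AUC extrapolated to infinity.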

[3] = Volume of distribution at steady state in Wistar rat at 5 mg/kg, iv; type: ADME, organism-based; set-up: dose 5 mg/kg, route intravenous; details: in vivo, read-out: Vdss
How it was run: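 Single 5 mg/kg iv dose to Wistar rats via femoral arterial catheter, vehicle 2% DMA, 10% PEG400, 88% of 40% HPBCD in water, 2.5 mL/kg. Jugular blood at 1, 7, 15, 30 min and 1, 3, 6, 12, 24 h; plasma by LC-MS/MS. Vdss by non-compartmental analysis per animal, averaged.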

[4] = Half life in athymic nude mouse at 10 mg/kg, iv; type: ADME, organism-based; set-up: dose 10 mg/kg, route intravenous; details: in vivo; how it was run: as §1
[5] = AUC in athymic nude mouse at 50 mg/kg, po; type: ADME, organism-based; set-up: dose 50 mg/kg, route oral; details: plasma; how it was run: as §1
[6] = molecular target: Protein kinase C alpha type (Homo sapiens, UniProt P17252); assay: Inhibition of PKCalpha by IMAP assay
How it was run: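 IMAP fluorescence-polarization assay, in which phosphorylated fluorescent peptide substrates bind immobilized metal beads. Reactions ran at ATP three times Km.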

[7] = Clearance in athymic nude mouse at 10 mg/kg, iv; type: ADME, organism-based; set-up: dose 10 mg/kg, route intravenous; details: in vivo; how it was run: as §1
[8] = system: HUVEC; assay: Antiangiogenic activity in HUVEC assessed as inhibition of bFGF-induced cell proliferation; details: Homo sapiens
[9] = Cmax in Wistar rat at 50 mg/kg, po; type: ADME, organism-based; set-up: dose 50 mg/kg, route oral; details: in vivo
How it was run: (§2)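 Wistar rats received one dose, either iv 5 mg/kg via femoral arterial catheter (2% DMA/10% PEG400/88% of 40% HPBCD) or po 50 mg/kg (2% Klucel LF/0.1% Tween 80). Blood came from an implanted jugular catheter, up to 24 h (iv) or 48 h (po), into EDTA. Plasma LC-MS/MS; individual non-compartmental parameters were averaged.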

[10] = Volume of distribution at steady state in athymic nude mouse at 10 mg/kg, iv; type: ADME, organism-based; set-up: dose 10 mg/kg, route intravenous; details: in vivo, read-out: Vdss
How it was run: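 Athymic nude mice given single 10 mg/kg iv dose in 2% DMA, 10% PEG400, 88% of 40% HPBCD in water, 0.2 mL. Blood at 1, 5, 15, 30 min and 1, 2, 4, 8, 16, 24 h; EDTA plasma, LC-MS/MS. Composite Vdss by non-compartmental analysis.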

[11] = system: Mus musculus; assay: Antiangiogenic activity in C57/BL6 mouse cornea assessed as inhibition of VEGF-induced angiogenesis at 50 mg/kg, po bid for 7 days by corneal pocket assay relative to control; type: functional; details: 168 h
How it was run: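 VEGF-impregnated pellets were implanted in corneas of female C57/BL6 mice aged 5–7 weeks. Oral twice-daily dosing started the same day and ran 7 days. The area of vascularization was then quantitated relative to animals given vehicle (2% Klucel LF, 0.1% Tween 80 in water).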

[12] = molecular target: Tyrosine-protein kinase Fyn (Homo sapiens, UniProt P06241); assay: Inhibition of Fyn by IMAP assay
How it was run: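 IMAP fluorescence-polarisation assay: kinase activity read as phosphorylated fluorescent peptide substrate binding preferentially to immobilised metal beads. Reactions run with ATP at three times the Km.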

[13] = AUC in C57/BL6 mouse at 50 mg/kg, po bid for 5 days; type: ADME, organism-based; set-up: dose 50 mg/kg, route oral; details: plasma
How it was run: (§3)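 Female C57/BL6 mice were dosed orally twice daily for 5 days with a suspension in 2% Klucel LF/0.1% Tween 80 in water. Six mice per dose were split into two subgroups of three, each sampled at alternate time points. Retro-orbital blood was taken at 0, 1, 4 and 8 h post-dose into EDTA, and plasma was analysed by LC-MS/MS. Parameters come from mean concentrations; AUC0–8h by linear trapezoidal rule; Cmax and Tmax as observed.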

[14] = molecular target: Vascular endothelial growth factor receptor 2 (Homo sapiens, UniProt P35968); assay: Inhibition of human recombinant EE-tagged intracellular domain of KDR using biotin-EEEEYFELVAKKKK as substrate by HTRF assay
[15] = Tmax in […] mouse at 100 mg/kg, po; type: ADME, organism-based; set-up: dose 100 mg/kg, route oral; details: in vivo
How it was run: (§4)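 A separate group of female mice received one 100 mg/kg oral dose. Median PK parameters were calculated for that cohort.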

[16] = Tmax in C57/BL6 mouse at 100 mg/kg, po bid for 5 days; type: ADME, organism-based; set-up: dose 100 mg/kg, route oral; details: in vivo; how it was run: as §3
[17] = Oral bioavailability in athymic nude mouse at 50 mg/kg; type: ADME, organism-based; details: in vivo; how it was run: as §1
[18] = system: Mus musculus; assay: Antiangiogenic activity in C57/BL6 mouse cornea assessed as inhibition of bFGF-induced angiogenesis at 50 mg/kg, po bid for 5 days by corneal pocket assay relative to control; type: functional; details: 120 h
How it was run: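 bFGF-impregnated pellets were implanted in corneas of female C57/BL6 mice aged 5–7 weeks. Oral dosing twice daily began the same day for 5 days. The neovascularized area was quantitated against vehicle-treated animals (2% Klucel LF, 0.1% Tween 80 in water).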

[19] = Tmax in C57/BL6 mouse at 25 mg/kg, po bid for 5 days; type: ADME, organism-based; set-up: dose 25 mg/kg, route oral; details: in vivo; how it was run: as §3
[20] = system: Mus musculus; assay: Dose normalized AUC in C57/BL6 mouse at 100 mg/kg, po bid for 5 days; type: ADME, organism-based; set-up: dose 100 mg/kg, route oral; details: in vivo, 120 h; how it was run: as §3
[21] = AUC in athymic nude mouse at 10 mg/kg, iv; type: ADME, organism-based; set-up: dose 10 mg/kg, route intravenous; details: plasma; how it was run: as §1
[22] = Cmax in […] mouse at 100 mg/kg, po; type: ADME, organism-based; set-up: dose 100 mg/kg, route oral; details: in vivo; how it was run: as §4
[23] = Tmax in C57/BL6 mouse at 50 mg/kg, po bid for 5 days; type: ADME, organism-based; set-up: dose 50 mg/kg, route oral; details: in vivo; how it was run: as §3
[24] = molecular target: Fibroblast growth factor receptor (Homo sapiens, UniProt P22607+P11362+P22455+P21802); assay: Inhibition of human recombinant GST-tagged intracellular domain of FGFR using biotin-EEEEYFELV as substrate by HTRF assay
[25] = AUC in […] mouse at 100 mg/kg, po; type: ADME, organism-based; set-up: dose 100 mg/kg, route oral; details: plasma; how it was run: as §4
[26] = AUC in Wistar rat at 5 mg/kg, iv; type: ADME, organism-based; set-up: dose 5 mg/kg, route intravenous; details: plasma; how it was run: as §2
[27] = Cmax in C57/BL6 mouse at 50 mg/kg, po bid for 5 days; type: ADME, organism-based; set-up: dose 50 mg/kg, route oral; details: in vivo; how it was run: as §3
[28] = Oral bioavailability in Wistar rat at 50 mg/kg; type: ADME, organism-based; details: in vivo; how it was run: as §2
[29] = AUC in Wistar rat at 50 mg/kg, po; type: ADME, organism-based; set-up: dose 50 mg/kg, route oral; details: plasma; how it was run: as §2
[30] = Cmax in C57/BL6 mouse at 25 mg/kg, po bid for 5 days; type: ADME, organism-based; set-up: dose 25 mg/kg, route oral; details: in vivo; how it was run: as §3
[31] = system: Mus musculus; assay: Dose normalized AUC in C57/BL6 mouse at 50 mg/kg, po bid for 5 days; type: ADME, organism-based; set-up: dose 50 mg/kg, route oral; details: in vivo, 120 h; how it was run: as §3
[32] = molecular target: Platelet-derived growth factor receptor (Homo sapiens, UniProt P09619+P16234); assay: Inhibition of human recombinant His-tagged intracellular domain of PDGFR using biotin-EEEEYFELV as substrate by HTRF assay

Tyrosine-protein kinase Fyn, sequence (P06241 whole entry): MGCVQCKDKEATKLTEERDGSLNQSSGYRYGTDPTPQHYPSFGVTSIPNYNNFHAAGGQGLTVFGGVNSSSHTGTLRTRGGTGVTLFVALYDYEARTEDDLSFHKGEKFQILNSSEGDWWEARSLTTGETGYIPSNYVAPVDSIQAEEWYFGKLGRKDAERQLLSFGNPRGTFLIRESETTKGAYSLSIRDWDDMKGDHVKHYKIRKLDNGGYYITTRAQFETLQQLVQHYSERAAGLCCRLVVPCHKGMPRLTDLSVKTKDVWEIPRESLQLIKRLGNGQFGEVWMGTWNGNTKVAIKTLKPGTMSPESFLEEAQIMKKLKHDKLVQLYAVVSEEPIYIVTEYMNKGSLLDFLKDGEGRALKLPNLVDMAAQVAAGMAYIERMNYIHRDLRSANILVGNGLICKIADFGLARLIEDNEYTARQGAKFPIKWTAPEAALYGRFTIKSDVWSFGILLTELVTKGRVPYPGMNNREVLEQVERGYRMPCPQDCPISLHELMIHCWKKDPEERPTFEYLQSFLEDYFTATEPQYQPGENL
Vascular endothelial growth factor receptor 2, sequence (P35968 whole entry, the tested form may be a part): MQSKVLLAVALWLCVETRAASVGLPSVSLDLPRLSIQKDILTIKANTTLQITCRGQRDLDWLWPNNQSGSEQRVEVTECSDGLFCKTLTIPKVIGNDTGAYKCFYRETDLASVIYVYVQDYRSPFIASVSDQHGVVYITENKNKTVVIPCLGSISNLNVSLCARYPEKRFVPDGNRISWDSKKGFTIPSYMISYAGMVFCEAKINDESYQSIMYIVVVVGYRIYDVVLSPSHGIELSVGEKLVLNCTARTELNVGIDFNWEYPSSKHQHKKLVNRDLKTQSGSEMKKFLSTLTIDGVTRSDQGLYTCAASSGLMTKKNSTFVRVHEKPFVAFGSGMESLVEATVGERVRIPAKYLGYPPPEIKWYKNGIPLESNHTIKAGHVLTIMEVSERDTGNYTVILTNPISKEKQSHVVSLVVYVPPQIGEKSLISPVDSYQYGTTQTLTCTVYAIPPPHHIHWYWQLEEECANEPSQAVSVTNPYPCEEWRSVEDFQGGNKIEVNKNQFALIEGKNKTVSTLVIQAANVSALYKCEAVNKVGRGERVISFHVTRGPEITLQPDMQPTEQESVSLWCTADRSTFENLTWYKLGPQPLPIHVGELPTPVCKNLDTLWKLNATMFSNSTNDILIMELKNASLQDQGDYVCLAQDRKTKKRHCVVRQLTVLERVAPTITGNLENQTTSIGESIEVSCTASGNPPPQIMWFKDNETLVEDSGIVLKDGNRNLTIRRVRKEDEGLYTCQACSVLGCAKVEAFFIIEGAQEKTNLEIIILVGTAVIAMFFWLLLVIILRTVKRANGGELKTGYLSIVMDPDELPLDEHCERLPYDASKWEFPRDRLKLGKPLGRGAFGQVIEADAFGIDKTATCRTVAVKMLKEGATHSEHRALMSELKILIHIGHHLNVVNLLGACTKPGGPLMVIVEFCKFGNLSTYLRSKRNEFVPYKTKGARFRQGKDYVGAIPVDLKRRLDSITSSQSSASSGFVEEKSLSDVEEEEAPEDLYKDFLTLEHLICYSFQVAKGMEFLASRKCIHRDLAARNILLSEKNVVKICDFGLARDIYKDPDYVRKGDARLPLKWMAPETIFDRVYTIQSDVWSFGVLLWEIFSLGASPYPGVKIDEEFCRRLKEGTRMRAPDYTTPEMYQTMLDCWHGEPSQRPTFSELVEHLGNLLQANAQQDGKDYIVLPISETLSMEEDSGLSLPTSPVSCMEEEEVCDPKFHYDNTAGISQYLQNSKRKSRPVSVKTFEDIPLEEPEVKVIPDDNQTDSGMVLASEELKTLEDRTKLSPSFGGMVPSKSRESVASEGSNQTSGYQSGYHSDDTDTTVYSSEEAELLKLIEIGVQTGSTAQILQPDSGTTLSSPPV

Tmax [1]: 15 min
Cmax [2]: 16500 ng/mL
Vd [3]: 5.3 L/kg
half-life [4]: 180 min
AUC [5]: 51300 ng·h/mL
IC50 [6]: > 125 µM
clearance [7]: 15.1 mL/min/kg
Cmax [9]: 7180 ng/mL
Vd [10]: 1.9 L/kg
IC50 [12]: 0.322 µM
AUC at 120 h [13]: 75500 ng·h/mL
IC50 [14]: 0.044 µM
Tmax [15]: 30 min
Tmax [16]: 30 min
bioavailability [17]: 93%
Tmax [19]: 30 min
AUC/dose [20]: 1458 ng·h/mL/mg/kg
AUC [21]: 11100 ng·h/mL
Cmax [22]: 37600 ng/mL
Tmax [23]: 30 min
IC50 [24]: 0.029 µM
AUC [25]: 146000 ng·h/mL
AUC [26]: 4010 ng·h/mL
Cmax [27]: 28400 ng/mL
bioavailability [28]: 65%
AUC [29]: 26500 ng·h/mL
Cmax [30]: 12000 ng/mL
AUC/dose [31]: 1510 ng·h/mL/mg/kg
IC50 [32]: 0.033 µM
Structure (SMILES): COc1ccc(N2Cc3cnc(Nc4ccccc4)nc3N([C@@H]3CC[C@@H](O)C3)C2=O)cc1 (racemic)
IC50 [8]: 0.15 µM
inhibition in vivo at 50 mg/kg [11]: 91%
inhibition in vivo at 50 mg/kg [18]: 80%
